Measured values reported in ChEMBL document CHEMBL2346663 (J Med Chem, 2013).

What was measured:
[1] = target: Sodium-dependent serotonin transporter (Homo sapiens, UniProt P31645); experiment: Inhibition of serotonin reuptake at human SERT expressed in HEK293 cells coexpressing macrophage scavenger receptor; format: cell-based
Procedure, shortened: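 HEK-293 MSR cells grown in DMEM with 10% FCS, penicillin/streptomycin and 6 µg/mL Geneticin at 37 °C and 5% CO2. Cells transfected with a pcDNA3.1 human SERT plasmid and assayed for [3H]5-HT uptake.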

Myeloperoxidase [2] = target: T1, Myeloperoxidase (Homo sapiens, UniProt P05164); experiment: Inhibition of human recombinant MPO-mediated LDL oxidation after 5 mins by ELISA
T1 sequence (P05164 whole entry): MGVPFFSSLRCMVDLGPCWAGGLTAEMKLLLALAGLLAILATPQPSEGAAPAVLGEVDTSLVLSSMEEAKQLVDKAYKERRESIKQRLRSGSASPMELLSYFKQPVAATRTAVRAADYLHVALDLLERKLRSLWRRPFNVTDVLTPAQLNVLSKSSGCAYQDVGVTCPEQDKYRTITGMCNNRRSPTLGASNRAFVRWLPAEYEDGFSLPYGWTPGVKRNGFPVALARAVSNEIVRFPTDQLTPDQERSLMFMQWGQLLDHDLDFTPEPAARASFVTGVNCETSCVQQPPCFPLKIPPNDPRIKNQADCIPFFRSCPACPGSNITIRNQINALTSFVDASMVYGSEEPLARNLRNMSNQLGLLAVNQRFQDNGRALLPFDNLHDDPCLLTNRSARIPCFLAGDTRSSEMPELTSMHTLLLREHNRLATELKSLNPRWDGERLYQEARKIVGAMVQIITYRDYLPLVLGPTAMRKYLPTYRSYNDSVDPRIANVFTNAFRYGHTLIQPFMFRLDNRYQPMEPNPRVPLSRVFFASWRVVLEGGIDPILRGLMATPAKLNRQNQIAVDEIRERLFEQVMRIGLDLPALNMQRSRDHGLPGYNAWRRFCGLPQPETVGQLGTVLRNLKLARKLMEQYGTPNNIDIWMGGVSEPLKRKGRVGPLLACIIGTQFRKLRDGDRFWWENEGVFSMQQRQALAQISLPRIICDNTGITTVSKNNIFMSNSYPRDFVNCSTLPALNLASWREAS
Procedure, shortened: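 Recombinant MPO (1 µg/mL) with human plasma LDL (1000 µg/mL; ultracentrifuged fraction 1.019–1.067 g/mL, desalted in PBS) in PBS pH 7.2 with 4 mM HCl and test compound at several concentrations. Reaction started with 100 µM H2O2 at 37 °C and stopped after 5 min on ice. Oxidized LDL read by ELISA: 200 ng/well LDL coated, Mab AG9 antibody, alkaline phosphatase anti-mouse IgG, p-nitrophenyl phosphate, A405 corrected at 655 nm.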

Myeloperoxidase [3] = target: T1, Myeloperoxidase; experiment: Inhibition of human recombinant MPO-mediated taurine chlorination after 5 mins by microplate assay; format: single protein
Procedure, shortened: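 Recombinant MPO (40 nM) in 10 mM phosphate pH 7.4 with 300 mM NaCl and 15 mM taurine, inhibitor up to 20 µM, 37 °C. Started with H2O2 (100 µM), stopped after 5 min with catalase. Taurine chloramine measured with thionitrobenzoic acid at 412 nm. IC50 taken from the absorbance–concentration curve; no H2O2 set as 100% inhibition, no inhibitor as 0%.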

Homo sapiens = species on record: Homo sapiens; experiment: Selectivity ratio of Ki for human SERT to IC50 for human recombinant MPO-mediated LDL oxidation
Procedure, shortened: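 Ratio of two measured values. Recombinant human MPO (1 µg/mL) oxidised LDL (1000 µg/mL) in PBS pH 7.2 with 4 mM HCl and 100 µM H2O2 at 37 °C for 5 min. Oxidised LDL was detected by ELISA with Mab AG9 at 405 nm to give the IC50. hSERT was transiently expressed in HEK-293 MSR cells and assayed by [3H]5-HT uptake.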

Rattus norvegicus [4] = experiment: Toxicity in Wistar Han rat assessed as macroscopic heart lesions at 1 to 100 mg/kg, ip by necropsic analysis; format: organism-based; parameters: dose 1-100 mg/kg, route intraperitoneal; settings: in vivo
Procedure, shortened: (§1)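 Male Wistar Han rats (~285 g), 3 per group, received a single i.p. dose of 1, 10 or 100 mg/kg in alcohol/water 1:3 (v/v), with vehicle controls. Clinical signs were recorded daily. After 4 days, rats were killed by exsanguination, and liver, kidney, heart and muscle were examined grossly at necropsy.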

Rattus norvegicus [5] = experiment: Toxicity in Wistar Han rat assessed as macroscopic liver lesions at 1 to 100 mg/kg, ip by necropsic analysis; format: organism-based; parameters: dose 1-100 mg/kg, route intraperitoneal; settings: in vivo; procedure, shortened: as §1
Rattus norvegicus [6] = experiment: Toxicity in Wistar Han rat assessed as macroscopic kidney lesions at 1 to 100 mg/kg, ip by necropsic analysis; format: organism-based; parameters: dose 1-100 mg/kg, route intraperitoneal; settings: in vivo; procedure, shortened: as §1
Rattus norvegicus [7] = experiment: Toxicity in Wistar Han rat at 1 to 10 mg/kg, ip; format: organism-based; parameters: dose 1-10 mg/kg, route intraperitoneal; settings: in vivo
Procedure, shortened: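 Male Wistar Han rats (~285 g), 3 per group, received a single i.p. injection of 1 or 10 mg/kg in alcohol/water 1:3 (v/v), with vehicle controls. Physical and clinical signs were recorded daily for 4 days, followed by exsanguination and gross necropsy.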

Rattus norvegicus [8] = experiment: Toxicity in Wistar Han rat assessed as occurrence of piloerection at 100 mg/kg, ip after 24 hrs; format: organism-based; parameters: dose 100 mg/kg, route intraperitoneal; settings: in vivo
Procedure, shortened: (§2)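 Male Wistar Han rats (~285 g), 3 per group, given one i.p. dose in 2 ml alcohol/water 1:3 (v/v); vehicle-only controls. Doses were 10 or 100 mg/kg, or 1, 10 or 100 mg/kg, depending on the compound. Clinical signs recorded daily. Rats killed by exsanguination after 4 days, with gross organ examination at necropsy.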

Rattus norvegicus [9] = experiment: Toxicity in Wistar Han rat assessed as macroscopic muscle lesions at 1 to 100 mg/kg, ip by necropsic analysis; format: organism-based, Muscle tissue; parameters: dose 1-100 mg/kg, route intraperitoneal; settings: in vivo; procedure, shortened: as §1
Rattus norvegicus [10] = experiment: Toxicity in Wistar Han rat assessed as mortality at 1 to 100 mg/kg, ip; format: organism-based; parameters: dose 1-100 mg/kg, route intraperitoneal; settings: in vivo
Rattus norvegicus [11] = experiment: Toxicity in Wistar Han rat assessed as prostarted posture at 100 mg/kg, ip after 24 hrs; format: organism-based; parameters: dose 100 mg/kg, route intraperitoneal; settings: in vivo; procedure, shortened: as §2
Rattus norvegicus [12] = experiment: Toxicity in Wistar Han rat at 10 mg/kg, ip; format: organism-based; parameters: dose 10 mg/kg, route intraperitoneal; settings: in vivo; procedure, shortened: as §2
Rattus norvegicus [13] = experiment: Toxicity in Wistar Han rat assessed as occurrence of macroscopic liver lesions at 100 mg/kg, ip by necropsic analysis; format: organism-based; parameters: dose 100 mg/kg, route intraperitoneal; settings: in vivo; procedure, shortened: as §2
Rattus norvegicus [14] = experiment: Toxicity in Wistar Han rat assessed as paralysis of hind limbs at 100 mg/kg, ip after 48 hrs; format: organism-based, Hindlimb; parameters: dose 100 mg/kg, route intraperitoneal; settings: in vivo; procedure, shortened: as §2
Rattus norvegicus [15] = experiment: Toxicity in Wistar Han rat assessed as mortality at 10 to 100 mg/kg, ip after 4 days; format: organism-based; parameters: dose 10-100 mg/kg, route intraperitoneal; settings: in vivo, 96 h
Rattus norvegicus [16] = experiment: Toxicity in Wistar Han rat assessed as occurrence of piloerection at 100 mg/kg, ip after 48 hrs; format: organism-based; parameters: dose 100 mg/kg, route intraperitoneal; settings: in vivo; procedure, shortened: as §2

Sodium-dependent serotonin transporter, sequence (P31645 whole entry): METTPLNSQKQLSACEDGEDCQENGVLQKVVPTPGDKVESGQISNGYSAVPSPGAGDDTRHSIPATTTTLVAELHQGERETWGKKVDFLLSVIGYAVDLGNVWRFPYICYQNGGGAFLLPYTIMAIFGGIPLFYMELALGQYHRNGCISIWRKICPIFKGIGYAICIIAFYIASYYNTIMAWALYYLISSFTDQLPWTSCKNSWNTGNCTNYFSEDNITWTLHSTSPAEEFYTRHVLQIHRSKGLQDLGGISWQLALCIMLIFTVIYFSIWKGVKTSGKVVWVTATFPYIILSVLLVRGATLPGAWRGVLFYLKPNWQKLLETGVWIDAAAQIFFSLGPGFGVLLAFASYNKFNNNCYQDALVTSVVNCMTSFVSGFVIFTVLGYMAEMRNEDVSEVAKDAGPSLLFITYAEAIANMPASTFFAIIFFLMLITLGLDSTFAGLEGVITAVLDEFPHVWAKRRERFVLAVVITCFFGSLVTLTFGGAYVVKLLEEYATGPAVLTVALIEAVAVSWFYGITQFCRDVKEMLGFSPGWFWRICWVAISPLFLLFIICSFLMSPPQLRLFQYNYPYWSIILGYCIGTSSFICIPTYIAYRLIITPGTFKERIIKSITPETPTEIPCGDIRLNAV

SMILES	Ki ([1]; read-out: Ki) [nM]	IC50 (Myeloperoxidase [2]; read-out: IC50) [nM]	IC50 (Myeloperoxidase [3]; read-out: IC50) [nM]	Ratio (Homo sapiens)	other results
NCCCc1c[nH]c2c(F)cccc12	24	26	24	1	–
NCC(N)CCc1c[nH]c2ccc(F)cc12 (stereo not given)	12	26	60	0.2	–
N#CCCCc1c[nH]c2ccc(C(=O)O)cc12	–	–	–	–	Ki ([1]; hek293): Not Active; IC50 (Myeloperoxidase [2]): Not Active; IC50 (Myeloperoxidase [3]): Not Active
NCCc1c[nH]c2ccccc12 [TRYPTAMINE]	–	–	770	–	–
NCCSCCc1c[nH]c2ccc(F)cc12	2.3	–	–	0.6	–
OCCNCCc1c[nH]c2ccc(F)cc12	10	31	10	1	–
NCCCc1c[nH]c2ccc(C(=O)O)cc12	–	–	–	–	Ki ([1]; hek293): Not Active; IC50 (Myeloperoxidase [2]): Not Active; IC50 (Myeloperoxidase [3]): Not Active
NC(=O)CCc1c[nH]c2c(F)cccc12	–	64	271	–	–
N[C@@H](Cc1ccc(O)cc1)C(=O)O [TYROSINE]	–	–	–	–	IC50 (Myeloperoxidase [3]): Not Active
NCCc1c[nH]c2c(F)cccc12	29	28	29	1	–
N#CCCCc1c[nH]c2ccc(F)cc12	184	72	63	2.9	–
CCN(CCc1c[nH]c2ccc(F)cc12)S(C)(=O)=O	–	–	–	12	–
NCCSCCCc1c[nH]c2ccc(F)cc12	0.9	–	35	0.02	–
NC(=O)CCc1c[nH]c2ccc(F)cc12	–	34	132	–	–
CCSCCCc1c[nH]c2ccc(F)cc12	–	> 100	> 100	–	Ki ([1]; hek293): Not Active
CCSCCc1c[nH]c2ccc(F)cc12	–	> 100	> 100	–	Ki ([1]; hek293): Not Active

SMILES	Ki ([1]; read-out: Ki) [nM]	IC50 (Myeloperoxidase [2]; read-out: IC50) [nM]	IC50 (Myeloperoxidase [3]; read-out: IC50) [nM]	Ratio (Homo sapiens)	other results
OCCNCCCc1c[nH]c2ccc(F)cc12	62	43	10	6.2	–
CCNC(=O)CCCc1c[nH]c2ccc(F)cc12	–	243	182	–	–
NCCCCc1c[nH]c2ccc(C(=O)O)cc12	–	–	–	–	Ki ([1]; hek293): Not Active; IC50 (Myeloperoxidase [2]): Not Active; IC50 (Myeloperoxidase [3]): Not Active
Fc1ccc2[nH]cc(CCCNCc3ccccc3)c2c1	53	30	13	4.1	–
CCN(CCCc1c[nH]c2ccc(F)cc12)S(C)(=O)=O	12	–	37	0.3	–
NC(=O)CCCCc1c[nH]c2ccc(F)cc12	–	43	39	–	–
NC(=O)CCCCc1c[nH]c2c(F)cccc12	–	44	34	–	–
NCCSCCCc1c[nH]c2c(F)cccc12	539	> 100	> 100	–	–
NC(=O)CCCc1c[nH]c2ccc(F)cc12	–	–	18	35	Activity (Rattus norvegicus [4]): Non-toxic; Activity (Rattus norvegicus [5]): Non-toxic; Activity (Rattus norvegicus [6]): Non-toxic; Activity (Rattus norvegicus [7]): Non-toxic; Activity (Rattus norvegicus [8]): Toxic; Activity (Rattus norvegicus [9]): Non-toxic; Activity (Rattus norvegicus [10]): Non-toxic; Activity (Rattus norvegicus [11]): Toxic
CCCc1c[nH]c2ccc(F)cc12	–	> 100	> 100	–	Ki ([1]; hek293): Not Active
NCCc1c[nH]c2ccc(O)cc12 [SEROTONIN]	–	–	–	–	IC50 (Myeloperoxidase [3]): Not Active
Fc1ccc2[nH]cc(CCCN3CCN(c4ccccc4)CC3)c2c1	36	60	22	1.6	–
N#CSCCCc1c[nH]c2ccc(F)cc12	–	–	–	42	–
NCCSCCc1c[nH]c2c(F)cccc12	24	–	–	8	Activity (Rattus norvegicus [12]): Non-toxic; Activity (Rattus norvegicus [13]): Toxic; Activity (Rattus norvegicus [14]): Toxic; Activity (Rattus norvegicus [15]): Non-toxic; Activity (Rattus norvegicus [16]): Toxic
NCCCCc1c[nH]c2c(F)cccc12	8	–	–	1.3	–
